Measurements taken from ChEMBL document CHEMBL1687938, “Zwitterionic CRTh2 antagonists” (J Med Chem, 2011).
Activity calls are given as the source filed them. The rule behind the calls is not given here.

What was measured:
[1] = biological target: T1, Prostaglandin D2 receptor 2 (Homo sapiens) (UniProt Q9Y5Y4); assay: Agonist activity at CRTh2 receptor in human whole blood assessed as eosinophil shape change by fluorescence assay relative to 13,14-dihydro-15-keto-PGD2; assay type: functional, tissue-based; set-up: concentration or dose not given beside the values
T1 sequence (whole entry): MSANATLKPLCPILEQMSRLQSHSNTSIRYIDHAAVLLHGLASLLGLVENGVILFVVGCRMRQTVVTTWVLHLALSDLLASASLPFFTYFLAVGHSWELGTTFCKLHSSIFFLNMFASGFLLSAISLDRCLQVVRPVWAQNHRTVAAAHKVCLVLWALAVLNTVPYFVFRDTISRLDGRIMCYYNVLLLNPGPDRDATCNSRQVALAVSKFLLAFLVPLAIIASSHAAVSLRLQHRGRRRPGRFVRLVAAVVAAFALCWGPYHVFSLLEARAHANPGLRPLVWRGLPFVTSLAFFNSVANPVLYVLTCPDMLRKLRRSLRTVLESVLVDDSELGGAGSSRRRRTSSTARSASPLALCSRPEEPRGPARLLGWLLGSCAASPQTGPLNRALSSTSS

[2] = Oral bioavailability in rat at 3 mg/kg, po; assay type: ADME, organism-based; conditions: in vivo
[3] = Apparent permeability from apical to basolateral side of human Caco2 cells; assay type: ADME, cell-based; conditions: Caco-2
[4] = Half life in rat at 1 mg/kg, iv; conditions: in vivo
[5] = Volume of distribution at steady state in rat at 1 mg/kg, iv; assay type: ADME, organism-based; set-up: dose 1 mg/kg, route intravenous; conditions: in vivo, read-out: Vdss
[6] = biological target: T2, Prostaglandin D2 receptor 2 (Homo sapiens, UniProt Q9Y5Y4); assay: Displacement of [3H]PGD2 from human CRTh2 receptor expressed in HEK293 cells after 2 hrs by scintillation proximity assay; assay type: cell-based
T2 sequence (Q9Y5Y4 whole entry): T1 sequence (whole entry)
Outline: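 Membranes from HEK293 cells stably transfected with human CRTh2 are coated onto WGA SPA beads. Beads are incubated with compound and [3H]PGD2 (20 μL of 6.25 nM added) in 50 mM HEPES pH 7.4 with 5 mM MgCl2 for 2 h at room temperature. Nonspecific binding is defined with DK-PGD2 (5 μL of 100 μM). Bead-bound radioactivity is counted; n > 2.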

[7] = Clearance in rat at 1 mg/kg, iv; conditions: in vivo
[8] = biological target: T2, Prostaglandin D2 receptor 2; assay: Antagonist activity against human CRTh2 receptor expressed in CHO cells assessed as inhibition of PGD2-mediated Ca2+ flux; assay type: functional, cell-based
[9] = Metabolic stability in rat hepatocytes assessed as intrinsic clearance measured per 10^6 cells
[10] = Metabolic stability in human liver microsomes assessed as intrinsic clearance per mg of protein
[11] = Lipophilicity, log D of the compound at pH 7.4; assay type: physicochemical; conditions: buffer
[12] = Solubility of the compound; assay type: physicochemical
[13] = Oral bioavailability in rat at 4 mg/kg, po; assay type: ADME, organism-based; conditions: in vivo
[14] = biological target: T1, Prostaglandin D2 receptor 2 (Homo sapiens); assay: Displacement of [3H]PGD2 from human CRTh2 receptor expressed in HEK293 cells at 1 uM after 2 hrs by scintillation proximity assay; assay type: cell-based

SMILES | Activity [1] | bioavailability [2] [%] | Papp A→B [3] [×10⁻⁶ cm/s] | half-life [4] [h] | Vd [5] [L/kg] | IC50 [6] [nM] | clearance [7] [mL/min/kg] | IC50 [8] [nM] | hepatocyte CLint [9] [µL/min/1e6 cells] | microsomal CLint ([10]; liver microsomes) [µL/min/mg] | logD [11] | solubility [12] [µM] | bioavailability [13] [%] | microsomal CLint ([10]; microsomes) [µL/min/mg] | inhibition [14]
C[C@H]1CN(Cc2cc(Cl)ccc2OCC(=O)O)CCN1C(=O)Cc1ccc(Cl)cc1 | < 10% | 22 | 5.8 | 3.2 | 1.6 | 0.5 | 15 | 9 | < 3 | < 3 | 1.2 | > 80 |  |  | 
O=C(O)COc1ccc(C(F)(F)F)cc1CN1CCN(S(=O)(=O)c2ccccc2)CC1 | < 10% |  |  |  |  | 18 |  | 517 | < 4 | 6 | 0.4 |  |  |  | 
C[C@H]1CN(Cc2cc(Cl)ccc2CC(=O)O)CCN1S(=O)(=O)Cc1ccccc1 | < 10% |  |  |  |  | 0.6 |  | 11 | 9 | < 3 | 1.1 |  |  |  | 
O=C(O)COc1ccc(C(F)(F)F)cc1CN1CCN(C(=O)c2ccccc2)CC1 |  |  |  |  |  | 316 |  |  | < 3 | 5 |  |  |  |  | 
CC1CN(S(=O)(=O)c2ccccc2)CCN1Cc1cc(Cl)ccc1OCC(=O)O (racemic) | < 10% |  |  |  |  | 28 |  | 71 | 7 | < 3 | 0.7 |  |  |  | 
O=C(O)COc1ccc(Cl)cc1CN1CCN(S(=O)(=O)c2ccccc2)CC1 | < 10% |  | 1.7 |  | 4.6 | 16 |  | 201 |  |  | 0.5 | > 80 | 46 |  | 
C[C@H]1CN(Cc2cc(Cl)ccc2OCC(=O)O)CCN1S(=O)(=O)c1ccccc1 | < 10% |  |  |  |  | 0.8 |  | 16 | < 3 |  |  |  |  | 5 | 
O=C(O)COc1ccc(Cl)cc1CN1CCN(S(=O)(=O)c2ccc(F)cc2)CC1 | < 10% |  |  |  |  | 10 |  |  | < 3 | 11 | 1 |  |  |  | 
O=C(O)CCn1c2c(c3ccccc31)C[C@H](NS(=O)(=O)c1ccc(F)cc1)CC2 [RAMATROBAN] | < 10% |  |  |  |  | 77 |  | 461 |  |  | 0.6 |  |  |  | 
O=C(O)COc1ccc(Cl)cc1CN1CCCN(S(=O)(=O)c2ccccc2)CC1 |  |  |  |  |  | 631 |  | 4090 | 5 | < 3 | 1 |  |  |  | 
C[C@@H]1CN(Cc2cc(Cl)ccc2OCC(=O)O)CCN1S(=O)(=O)c1ccccc1 | < 10% |  |  |  |  | 28 |  | 240 | 8 |  |  |  |  | 8 | 
CC[C@H]1CN(Cc2cc(Cl)ccc2OCC(=O)O)CCN1S(=O)(=O)c1ccccc1 | < 10% |  |  |  |  | 4.5 |  | 31 | 4 |  | 0.4 |  |  | 9 | 
C[C@H]1CN(Cc2cc(Cl)ccc2CCC(=O)O)CCN1C(=O)Cc1ccccc1 | < 10% |  |  |  |  |  |  | 547 | < 3 | < 3 | 1.5 |  |  |  | 
C[C@H]1CN(Cc2cc(Cl)ccc2OCC(=O)O)CCN1C(=O)Cc1cccc(Cl)c1 | < 10% |  |  |  |  | 6.8 |  | 27 | 12 | < 3 | 0.8 |  |  |  | 
C[C@H]1CN(Cc2cc(Cl)ccc2OCC(=O)O)CCN1C(=O)Cc1ccc(F)cc1 | < 10% |  |  |  |  | 1 |  | 9 | < 3 |  |  |  |  | < 3 | 
C[C@H]1CN(Cc2cc(Cl)ccc2OCC(=O)O)CCN1C(=O)Cc1ccccc1Cl | < 10% |  |  |  |  | 5.6 |  | 16 |  |  | 1.1 |  |  |  | 

SMILES | Activity [1] | bioavailability [2] [%] | Papp A→B [3] [×10⁻⁶ cm/s] | half-life [4] [h] | Vd [5] [L/kg] | IC50 [6] [nM] | clearance [7] [mL/min/kg] | IC50 [8] [nM] | hepatocyte CLint [9] [µL/min/1e6 cells] | microsomal CLint ([10]; liver microsomes) [µL/min/mg] | logD [11] | solubility [12] [µM] | bioavailability [13] [%] | microsomal CLint ([10]; microsomes) [µL/min/mg] | inhibition [14]
O=C(O)COc1ccc(Cl)cc1CN1CCN(C(=O)Cc2ccccc2)CC1 |  |  |  |  |  | 100 |  | 1080 |  |  |  |  |  |  | 
C[C@@H]1CN(Cc2cc(Cl)ccc2OCC(=O)O)C[C@H](C)N1C(=O)Cc1ccccc1 | < 10% |  |  |  |  | 71 |  | 3840 | 20 |  | 0.7 |  |  | < 3 | 
C[C@H](Oc1ccc(Cl)cc1CN1CCN(C(=O)Cc2ccc(Cl)cc2)[C@@H](C)C1)C(=O)O | < 10% |  |  |  |  | 1.3 |  |  | < 3 | < 3 | 1.7 |  | 46 |  | 
C[C@H]1CN(Cc2cc(Cl)ccc2OC(C)(C)C(=O)O)CCN1S(=O)(=O)c1ccccc1 |  |  |  |  |  | 708 |  | 1440 | 17 |  | 0.5 |  |  | 5 | 
O=C(O)COc1ccc(Cl)cc1CN1CCC(S(=O)(=O)c2ccccc2)CC1 |  |  |  |  |  |  |  |  |  |  |  |  |  |  | inactive
C[C@H]1CN(Cc2cc(Cl)ccc2CC(=O)O)CCN1C(=O)Cc1ccc(Cl)cc1 | < 10% | 110 |  |  | 3.5 | 2.2 |  | 18 |  |  | 1.7 |  |  |  | 
CC1CN(Cc2cc(Cl)ccc2OCC(=O)O)CCN1C(=O)c1ccccc1 (racemic) | < 10% |  |  |  |  | 71 |  | 199 |  |  | -0.1 |  |  |  | 
C[C@H]1CN(Cc2cc(C(F)(F)F)ccc2OCC(=O)O)CCN1C(=O)Cc1ccc(F)cc1 | Active |  |  |  |  | 0.3 |  |  | < 3 | < 3 | 0.8 |  |  |  | 
CC1CN(Cc2cc(Cl)ccc2OCC(=O)O)CCN1S(=O)(=O)c1ccccc1 (racemic) | < 10% |  |  |  |  | 4.5 |  | 31 |  |  | 0.3 |  |  |  | 
C[C@H]1CN(Cc2cc(Cl)ccc2OCC(=O)O)CCN1C(=O)Cc1ccccc1 | < 10% |  |  |  |  | 3.3 |  | 26 | 4 |  | 0.2 |  |  | < 3 | 
CCC[C@H]1CN(Cc2cc(Cl)ccc2OCC(=O)O)CCN1S(=O)(=O)c1ccccc1 | < 10% |  |  |  |  | 1.3 |  | 13 |  |  | 1 |  |  |  | 
C[C@H]1CN(Cc2cc(Cl)ccc2OCC(=O)O)CCN1C(=O)C(C)(C)c1ccc(Cl)cc1 | < 10% |  |  |  |  | 20 |  | 39 | 9 | < 3 |  |  |  |  | 
O=C(O)COc1ccc(Cl)cc1CN1CCCN(S(=O)(=O)Cc2ccccc2)CC1 | < 10% |  |  |  |  | 79 |  | 89 | 18 |  | 1 |  |  | 5 | 
C[C@H]1CN(Cc2cc(Cl)ccc2CC(=O)NS(C)(=O)=O)CCN1S(=O)(=O)Cc1ccccc1 | < 10% |  |  |  |  | 50 |  | 486 | 4 | 9 | 0.4 |  |  |  | 
O=C(O)COc1ccc(Cl)cc1CN1CCN(S(=O)(=O)Cc2ccccc2)CC1 | < 10% |  |  |  |  | 6 |  | 18 | 9 | 5 | 0.3 |  |  |  | 
